The subject of experiment [1] is Plasmodium yoelii. In words: Antimalarial activity against Plasmodium yoelii infected in Swiss-Webster mouse liver assessed as reduction of parasite burden at 50 mg/kg, ip administered 15 mins before infection measured up to 22 days relative to PBS treated group. As to conditions: route intraperitoneal.
Experiment [2] concerns Plasmodium yoelii. In words: Antimalarial activity against Plasmodium yoelii 17XNL infected in Swiss-Webster mouse liver assessed as reduction of parasite burden at 50 mg/kg, ip administered 15 mins before infection measured up to 22 days relative to PBS treated group. The format is functional. Particulars: route intraperitoneal.
Experiment [3] deals with Plasmodium berghei. The experiment in a line: Antimalarial activity against Plasmodium berghei NK65 infected in human HepG2 cells assessed as reduction of liver stage parasites level treated for 12 hrs measured 40 hrs after drug washout. The format is functional, organism-based. The gist of the method:
(§1)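 P. berghei NK65 sporozoites from mosquito salivary glands (5 × 10⁴/well) added to HepG2 cells seeded the day before in DMEM/10% FCS, with compound at 0.5, 2 or 10 μM. At 12 h p.i. the medium was replaced with compound-free medium. Liver stages at 40 h p.i. were stained with MAb 2E6 and FITC anti-mouse IgG and counted by fluorescence microscopy. At least three experiments, each in duplicate.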

Experiment [4] has as its system Plasmodium berghei. In words: Antimalarial activity against Plasmodium berghei NK65 infected in human HepG2 cells assessed as inhibition of transformation of sporozoites into liver stage at 10 uM treated for 3 hrs measured 40 hrs after drug washout. The format is functional, organism-based. The essentials:
(§2)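 HepG2 cells were infected with P. berghei NK65 sporozoites (5 × 10⁴/well) in the presence of compound. The compound-containing medium was removed 3 h after infection. Liver stages at 40 h p.i. were immunostained with MAb 2E6 and FITC secondary, then counted by fluorescence microscopy. At least three experiments, in duplicate.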

The subject of experiment [5] is Plasmodium berghei. In words: Antimalarial activity against Plasmodium berghei NK65 infected in human HepG2 cells assessed as inhibition of sporozoite invasion after 1 hr. Type of experiment: functional. The gist of the method: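 HepG2 cells were infected with P. berghei NK65 sporozoites (5 × 10⁴/well) with compound at 0.5, 2 or 10 μM for 1 h at 37°C. Cells were fixed with 4% paraformaldehyde and double-stained to tell intracellular from extracellular sporozoites. Intracellular sporozoites were counted.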

Experiment [6] has as its system Plasmodium berghei. The experiment in a line: Antimalarial activity against Plasmodium berghei ANKA infected through mosquito bite in C57BL/6 mouse liver assessed as increase of average prepatent period at 50 mg/kg, ip administered first dose 15 mins before infection and second and third doses given 6 hrs and 12 hrs postinfection measured up to 22 days (reference value: 2.66 +/- 0.57 days). Particulars: route intraperitoneal.

Experiment [7] has as its system Plasmodium berghei. The experiment in a line: Inhibition of Plasmodium berghei NK65 motility up to 10 uM after 2 hrs. Type of experiment: functional, organism-based. The essentials: (§3)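 Gliding assay. Slides were coated with anti-CSP MAb 3D11 (10 μg/ml). P. berghei NK65 sporozoites (1 × 10⁴/well) were added with compound at 0.5, 2 or 10 μM in DMEM with 3% BSA and incubated 2 h at 37°C. Wells were fixed with paraformaldehyde and blocked. Trails were stained with biotinylated 3D11 and streptavidin-FITC.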

The test system of experiment [8] is Plasmodium yoelii. In words: Antimalarial activity against Plasmodium yoelii 17XNL infected in Swiss-Webster mouse liver assessed as prevention of appearance of blood-stage parasites at 50 mg/kg, ip administered first dose 15 mins before infection and second and third doses given 6 hrs and 12 hrs postinfection measured up to 22 days. On the set-up: dose 50 mg/kg. The format is functional, organism-based. The essentials:
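Female Swiss-Webster mice (6–8 weeks, n = 10) were given 50 mg/kg ip in PBS, or PBS alone. Doses were given 15 min before iv injection of P. yoelii 17XNL sporozoites (5 × 10³/mouse), then at 6 h and 12 h p.i. Blood-stage parasites were checked daily on Giemsa-stained smears for up to 3 weeks.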

In experiment [9] the test system is Plasmodium berghei. The experiment in a line: Antimalarial activity against Plasmodium berghei NK65 infected in human HepG2 cells assessed as reduction of liver stage parasites level at 2 uM treated for 12 hrs measured 40 hrs after drug washout. Type of experiment: functional, organism-based. The gist of the method: as §1
For experiment [10], the system named is Plasmodium berghei. In words: Antimalarial activity against Plasmodium berghei NK65 infected in human HepG2 cells assessed as reduction of liver stage parasites level at 2 uM treated for 3 hrs measured 40 hrs after drug washout. The format is functional, organism-based. The essentials:
as §2

Experiment [11] relates to Plasmodium berghei. In words: Antimalarial activity against Plasmodium berghei NK65 assessed as reduction of number of complex trails up to 10 uM relative to untreated control. Also on record: scale not given: the % may be the effect or the level left. Type of experiment: functional. The gist of the method:
as §3

In experiment [12] the test system is Plasmodium yoelii. In words: Antimalarial activity against Plasmodium yoelii 17XNL infected in Swiss-Webster mouse liver assessed as reduction liver-stage infection at 50 mg/kg, ip administered 15 mins before infection measured up to 22 days. Type of experiment: functional, organism-based. Also on record: dose 50 mg/kg. The essentials:
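Female Swiss-Webster mice (6–8 weeks, n = 3) received one ip dose of 50 mg/kg in PBS, or PBS alone, before iv infection with P. yoelii 17XNL sporozoites (1 × 10⁴/mouse). The prepatent period was followed by daily Giemsa-stained blood smears.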

The test system of experiment [13] is Plasmodium berghei. In words: Antimalarial activity against PbPKG knockout Plasmodium berghei NK65 infected in human HepG2 cells assessed as reduction of liver stage parasites level treated for 3 hrs measured 40 hrs after drug washout. The format is functional, organism-based.
Experiment [14] has as its system Plasmodium berghei. In words: Antimalarial activity against PbPKG knockout Plasmodium berghei NK65 infected in human HepG2 cells assessed as reduction of liver stage parasites level treated before infection measured 40 hrs after drug washout. Type of experiment: functional, organism-based.
Experiment [15] concerns Plasmodium berghei. The experiment in a line: Antimalarial activity against Plasmodium berghei NK65 infected in human HepG2 cells assessed as inhibition of transformation of sporozoites into liver stage at 10 uM treated 3 hrs after infection measured 40 hrs after drug washout. Type of experiment: functional, organism-based. The essentials: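 Compound at 10 μM was added to HepG2 cultures 3 h after P. berghei NK65 sporozoite addition. Liver stages were detected at 40 h p.i. by MAb 2E6/FITC immunofluorescence and counted. Compared with untreated wells by t test. At least three experiments, in duplicate.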

Activity calls are given as the source filed them. The calls are words filed in the database; no cut-off is given here.

In the case of `CN1CCC(c2cc(-c3ccncc3)c(-c3ccc(F)cc3)[nH]2)CC1`, the “fold change (FC)” value with Plasmodium yoelii [1] and in the experiment with Plasmodium yoelii [2] was greater than 1000 each time. The Activity result in the experiment on Plasmodium berghei [3] is “Dose dependent effect”; in the experiment on Plasmodium berghei [11], 50%. In addition, the inhibition result in the experiment on Plasmodium berghei [4] was “Active”. In the experiment with Plasmodium berghei [5], the INH was greater than 1 µM. For the same compound, the Time with Plasmodium berghei [6] was 5.33 days. Besides, the inhibition result with Plasmodium berghei [7] and with Plasmodium berghei [15] was “inactive” each time. The result in the experiment with Plasmodium yoelii [8], in the experiment on Plasmodium berghei [9], with Plasmodium berghei [10], with Plasmodium yoelii [12] and with Plasmodium berghei [13] was Active. The outcome in the experiment with Plasmodium berghei [14] was inactive.
